Columns and labels:
Type in all cases: functional
Escherichia coli [1] = experiment: Antibacterial activity against Escherichia coli ATCC25922 assessed as inhibition of visible bacterial growth measured after 20 hrs under aerobic condition by two fold serial dilution assay
Outline: (§1)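 Broth microdilution following EUCAST. Compound was tested at final well concentrations of 0.25–128 µg/mL against 5.10^5 CFU/mL inoculum, incubated 20 h at 37 °C aerobically. MIC was taken as the lowest concentration with no visible growth. There were three independent experiments per strain.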

Klebsiella pneumoniae [2] = experiment: Antibacterial activity against Klebsiella pneumoniae ATCC700603 assessed as inhibition of visible bacterial growth measured after 20 hrs under aerobic condition by two fold serial dilution assay; outline: as §1
Pseudomonas aeruginosa [3] = experiment: Antibacterial activity against Pseudomonas aeruginosa ATCC27853 assessed as inhibition of visible bacterial growth measured after 20 hrs under aerobic condition by two fold serial dilution assay; outline: as §1
Escherichia coli [4] = experiment: Antibacterial activity against colistin resistant Escherichia coli NTCC 13846 harboring mcr-1 gene assessed as inhibition of visible bacterial growth measured after 20 hrs under aerobic condition by two fold serial dilution assay
Escherichia coli [5] = experiment: Antibacterial activity against colistin resistant Escherichia coli A50 harboring mcr-1 gene assessed as inhibition of visible bacterial growth measured after 20 hrs under aerobic condition by two fold serial dilution assay
Klebsiella pneumoniae [6] = experiment: Antibacterial activity against chromosomally-mediated resistant Klebsiella pneumoniae BA03057 assessed as inhibition of visible bacterial growth measured after 20 hrs under aerobic condition by two fold serial dilution assay
Pseudomonas aeruginosa [7] = experiment: Antibacterial activity against chromosomally-mediated colistin resistant Pseudomonas aeruginosa 15080 assessed as inhibition of visible bacterial growth measured after 20 hrs under aerobic condition by two fold serial dilution assay
Pseudomonas aeruginosa [8] = experiment: Antibacterial activity against chromosomally-mediated colistin resistant Pseudomonas aeruginosa 10039 assessed as inhibition of visible bacterial growth measured after 20 hrs under aerobic condition by two fold serial dilution assay
Pseudomonas aeruginosa [9] = experiment: Antibacterial activity against chromosomally-mediated colistin resistant Pseudomonas aeruginosa 1002 assessed as inhibition of visible bacterial growth measured after 20 hrs under aerobic condition by two fold serial dilution assay
Klebsiella pneumoniae [10] = experiment: Synergistic antibacterial activity against Klebsiella pneumoniae BA03057 assessed as fractional inhibitory concentration index incubated for 24 hrs under aerobic condition in presence of colistin by checkerboard assay
Outline: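 Checkerboard against KP BA03057 at 5.10^5 CFU/mL. Colistin was two-fold diluted 0–64 µg/mL across compound two-fold diluted 0–100 µM. Plates were incubated 24 h at 37 °C aerobically and absorbance read at 600 nm. FICI = MIC(compound, combined)/MIC(compound alone) + MIC(colistin, combined)/MIC(colistin alone), with synergy at FICI < 0.5. Plates were run in duplicate.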

Escherichia coli [11] = experiment: Colistin adjuvant activity against colistin-resistant Escherichia coli A50 assessed as antibacterial effect by measuring colistin MIC incubated for 24 hrs under aerobic condition by two fold serial dilution method
Klebsiella pneumoniae [12] = experiment: Colistin adjuvant activity against colistin-resistant Klebsiella pneumoniae BA03057 assessed as antibacterial effect by measuring colistin MIC incubated for 24 hrs under aerobic condition by two fold serial dilution method
Escherichia coli [13] = experiment: Colistin adjuvant activity against colistin-resistant Escherichia coli A50 assessed as colistin MIC by measuring potentiation fold incubated for 24 hrs under aerobic condition by two fold serial dilution method relative to colistin alone
Klebsiella pneumoniae [14] = experiment: Colistin adjuvant activity against colistin-resistant Klebsiella pneumoniae BA03057 assessed as colistin MIC by measuring potentiation fold incubated for 24 hrs under aerobic condition by two fold serial dilution method relative to colistin alone

| Compound | MIC (Escherichia coli [1]) | MIC (Klebsiella pneumoniae [2]) | MIC (Pseudomonas aeruginosa [3]) | MIC (Escherichia coli [4]) | MIC (Escherichia coli [5]) | MIC (Klebsiella pneumoniae [6]) | MIC (Pseudomonas aeruginosa [7]) | MIC (Pseudomonas aeruginosa [8]) | MIC (Pseudomonas aeruginosa [9]) | fractional inhibitory concentration index (FICI) (Klebsiella pneumoniae [10]) | MIC (Escherichia coli [11]) | MIC (Klebsiella pneumoniae [12]) | fold change (FC) (Escherichia coli [13]) | fold change (FC) (Klebsiella pneumoniae [14]) |
| --- | --- | --- | --- | --- | --- | --- | --- | --- | --- | --- | --- | --- | --- | --- |
| O=C(NCCc1c[nH]c2ccccc12)Nc1ccc(C(F)(F)F)cc1 | > 128 µg/mL | > 128 µg/mL | > 128 µg/mL | > 128 µg/mL | > 128 µg/mL | > 128 µg/mL | > 128 µg/mL | > 128 µg/mL | > 128 µg/mL | 0.167 | 8 µg/mL | 2 µg/mL | 1 | 0.031 |
| O=C(NCCc1c[nH]c2ccccc12)Nc1ccc(Cl)cc1 | > 128 µg/mL | > 128 µg/mL | > 128 µg/mL | > 128 µg/mL | > 128 µg/mL | > 128 µg/mL | > 128 µg/mL | > 128 µg/mL | > 128 µg/mL | 0.276 | 4 µg/mL | 4 µg/mL | 0.5 | 0.062 |
| COc1ccc(NC(=O)NCCc2c[nH]c3ccccc23)cc1 | > 128 µg/mL | > 128 µg/mL | > 128 µg/mL | > 128 µg/mL | > 128 µg/mL | > 128 µg/mL | > 128 µg/mL | > 128 µg/mL | > 128 µg/mL | – | 4 µg/mL | 16 µg/mL | 0.5 | 0.25 |
| O=C(NCCc1c[nH]c2ccccc12)Nc1ccccc1F | > 128 µg/mL | > 128 µg/mL | > 128 µg/mL | > 128 µg/mL | > 128 µg/mL | > 128 µg/mL | > 128 µg/mL | > 128 µg/mL | > 128 µg/mL | – | 8 µg/mL | 8 µg/mL | 1 | 0.125 |
| CCCCCCNC(=O)NCCc1c[nH]c2ccccc12 | > 128 µg/mL | > 128 µg/mL | > 128 µg/mL | > 128 µg/mL | > 128 µg/mL | > 128 µg/mL | > 128 µg/mL | > 128 µg/mL | > 128 µg/mL | 0.143 | 4 µg/mL | 2 µg/mL | 0.5 | 0.031 |
| O=C(NCCc1c[nH]c2ccccc12)Nc1ccccc1Br | > 128 µg/mL | > 128 µg/mL | > 128 µg/mL | > 128 µg/mL | > 128 µg/mL | > 128 µg/mL | > 128 µg/mL | > 128 µg/mL | > 128 µg/mL | 0.31 | 4 µg/mL | 2 µg/mL | 0.5 | 0.031 |
| O=C(NCCc1c[nH]c2ccccc12)Nc1ccc(F)cc1 | > 128 µg/mL | > 128 µg/mL | > 128 µg/mL | > 128 µg/mL | > 128 µg/mL | > 128 µg/mL | > 128 µg/mL | > 128 µg/mL | > 128 µg/mL | – | 4 µg/mL | 8 µg/mL | 0.5 | 0.125 |
| Cc1ccc(NC(=O)NCCc2c[nH]c3ccccc23)cc1 | > 128 µg/mL | > 128 µg/mL | > 128 µg/mL | > 128 µg/mL | > 128 µg/mL | > 128 µg/mL | > 128 µg/mL | > 128 µg/mL | > 128 µg/mL | – | 4 µg/mL | 8 µg/mL | 0.5 | 0.125 |
| O=C(NCCc1c[nH]c2ccccc12)NCc1ccccc1 | > 128 µg/mL | > 128 µg/mL | > 128 µg/mL | > 128 µg/mL | > 128 µg/mL | > 128 µg/mL | > 128 µg/mL | > 128 µg/mL | > 128 µg/mL | – | 4 µg/mL | 8 µg/mL | 0.5 | 0.125 |
| O=C(NCCc1c[nH]c2ccccc12)Nc1cccc(Br)c1 | > 128 µg/mL | > 128 µg/mL | > 128 µg/mL | > 128 µg/mL | > 128 µg/mL | > 128 µg/mL | > 128 µg/mL | > 128 µg/mL | > 128 µg/mL | – | 8 µg/mL | 8 µg/mL | 1 | 0.125 |
| CC(C)c1ccc(NC(=O)NCCc2c[nH]c3ccccc23)cc1 | > 128 µg/mL | > 128 µg/mL | > 128 µg/mL | > 128 µg/mL | > 128 µg/mL | > 128 µg/mL | > 128 µg/mL | > 128 µg/mL | > 128 µg/mL | – | 4 µg/mL | 16 µg/mL | 0.5 | 0.25 |
| O=C(NCCc1c[nH]c2ccccc12)Nc1ccccc1 | > 128 µg/mL | > 128 µg/mL | > 128 µg/mL | > 128 µg/mL | > 128 µg/mL | > 128 µg/mL | > 128 µg/mL | > 128 µg/mL | > 128 µg/mL | – | 8 µg/mL | 8 µg/mL | 1 | 0.125 |
| O=C(NCCc1c[nH]c2ccccc12)Nc1cc(Cl)cc(Cl)c1 | > 128 µg/mL | > 128 µg/mL | > 128 µg/mL | > 128 µg/mL | > 128 µg/mL | > 128 µg/mL | > 128 µg/mL | > 128 µg/mL | > 128 µg/mL | – | 2 µg/mL | 2 µg/mL | 0.25 | 0.031 |
| COLISTIN | 0.25 µg/mL | 0.5 µg/mL | 2 µg/mL | 2 µg/mL | 8 µg/mL | 64 µg/mL | 2 µg/mL | 4 µg/mL | 2 µg/mL | – | – | – | – | – |
| CC(C)(C)NC(=O)NCCc1c[nH]c2ccccc12 | > 128 µg/mL | > 128 µg/mL | > 128 µg/mL | > 128 µg/mL | > 128 µg/mL | > 128 µg/mL | > 128 µg/mL | > 128 µg/mL | > 128 µg/mL | – | 8 µg/mL | 8 µg/mL | 1 | 0.125 |
| CCCNC(=O)NCCc1c[nH]c2ccccc12 | > 128 µg/mL | > 128 µg/mL | > 128 µg/mL | > 128 µg/mL | > 128 µg/mL | > 128 µg/mL | > 128 µg/mL | > 128 µg/mL | > 128 µg/mL | – | 4 µg/mL | 8 µg/mL | 0.5 | 0.125 |
| O=C(NCCc1c[nH]c2ccccc12)Nc1ccc(Br)cc1 | > 128 µg/mL | > 128 µg/mL | > 128 µg/mL | > 128 µg/mL | > 128 µg/mL | > 128 µg/mL | > 128 µg/mL | > 128 µg/mL | > 128 µg/mL | – | 2 µg/mL | 8 µg/mL | 0.25 | 0.125 |
| O=C(NCCc1c[nH]c2ccccc12)Nc1ccccc1Cl | > 128 µg/mL | > 128 µg/mL | > 128 µg/mL | > 128 µg/mL | > 128 µg/mL | > 128 µg/mL | > 128 µg/mL | > 128 µg/mL | > 128 µg/mL | – | 8 µg/mL | 8 µg/mL | 1 | 0.125 |
| O=C(NCCc1c[nH]c2ccccc12)Nc1cccc(Cl)c1 | > 128 µg/mL | > 128 µg/mL | > 128 µg/mL | > 128 µg/mL | > 128 µg/mL | > 128 µg/mL | > 128 µg/mL | > 128 µg/mL | > 128 µg/mL | 0.062 | 8 µg/mL | 2 µg/mL | 1 | 0.031 |

Source: ChEMBL document CHEMBL5523690, “Synergistic effect of tryptamine-urea derivatives to overcome the chromosomally-mediated colistin resistance in Klebsiella pneumoniae” (Bioorg Med Chem, 2024)
